Eleven molecules from ChEMBL document CHEMBL4004832, “Synthesis, surfactant properties and antimicrobial activities of methyl glycopyranoside ethers” (2017) can be followed below.

SMILES strings stand for the structures. In brackets after ≈: the same amount, converted by molar mass. Bounds are passed on as bounds.

In assay [1] the test system is Staphylococcus aureus. The assay can be described thus: Antibacterial activity against Staphylococcus aureus ATCC 25923 after 18 hrs by broth microdilution assay. It counts as functional. Particulars: ATCC 25923, 18 h. The essentials:
(§1)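 Staphylococcus aureus reference strains and methicillin- and daptomycin-resistant isolates tested by MIC according to CLSI guidance (M100-S17), with oxacillin as control. The endpoint is the lowest concentration with no growth in all replicates versus a negative control at 18 h. Values are reported in mmol/L.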

Assay [2] deals with Staphylococcus aureus. Briefly: Antibacterial activity against methicillin-resistant Staphylococcus aureus isolate HT 2006-1004 after 18 hrs by broth microdilution assay. The format is functional. Particulars: isolate HT 2006-1004, 18 h. The essentials:
as §1

The test system of assay [3] is Listeria monocytogenes. Briefly: Antibacterial activity against Listeria monocytogenes isolate 015170199001 after 18 hrs by broth microdilution assay. It counts as functional. The following applies: isolate 015170199001, 18 h. The method in brief: (§2)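 Broth MIC testing on Gram-positive strains followed CLSI M100-S17 recommendations. […] Values are in mmol/L. Amoxicillin was the control for Listeria and Enterococcus strains and oxacillin for S. aureus strains.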
(In general: In broth dilution the organism is exposed to a series of concentrations in liquid medium.)

The subject of assay [4] is Listeria monocytogenes. Briefly: Antibacterial activity against Listeria monocytogenes CIP 103575 after 18 hrs by broth microdilution assay. The format is functional. Particulars: CIP 103575, 18 h. The essentials: as §2
In assay [5] the test system is Staphylococcus aureus. The assay can be described thus: Antibacterial activity against methicillin-resistant Staphylococcus aureus LAC USA300 after 18 hrs by broth microdilution assay. It counts as functional. The method in brief: as §1
Assay [6] deals with Enterococcus faecalis. The assay can be described thus: Antibacterial activity against Enterococcus faecalis isolate 015206179901 after 18 hrs by broth microdilution assay. It counts as functional. Particulars: isolate 015206179901, 18 h. The essentials:
as §2

Assay [7] has as its system Staphylococcus aureus. The assay can be described thus: Antibacterial activity against daptomycin-resistant Staphylococcus aureus isolate ST 2014-1288 after 18 hrs by broth microdilution assay. The format is functional. The following applies: isolate ST 2014-1288, 18 h. The essentials:
as §1

Assay [8] has as its system Enterococcus faecium. Briefly: Antibacterial activity against Enterococcus faecium isolate 015205731401 after 18 hrs by broth microdilution assay. Particulars: isolate 015205731401, 18 h. It counts as functional. The essentials: as §2
Assay [9] deals with Enterococcus faecium. The assay can be described thus: Antibacterial activity against […] Enterococcus faecium isolate 0151850763 after 18 hrs by broth microdilution assay. The following applies: isolate 0151850763, 18 h. It counts as functional. The method in brief: (§3)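 Enterococcus faecium strains (reference, clinical isolates, VanA isolate) tested by MIC following CLSI recommendations (M100-S17), with amoxicillin as control. […] Values are expressed in mmol/L.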

For assay [10], the system named is Enterococcus faecium. The assay can be described thus: Antibacterial activity against Enterococcus faecium isolate 015205261801 after 18 hrs by broth microdilution assay. Particulars: isolate 015205261801, 18 h. The format is functional. The essentials:
as §3

Assay [11] deals with Staphylococcus aureus. Briefly: Antibacterial activity against methicillin-resistant Staphylococcus aureus isolate HT 2002-0417 after 18 hrs by broth microdilution assay. The format is functional. Particulars: isolate HT 2002-0417, 18 h. The essentials:
as §1

Assay [12] deals with Enterococcus faecalis. Briefly: Antibacterial activity against Enterococcus faecalis ATCC 29212 after 18 hrs by broth microdilution assay. It counts as functional. The following applies: ATCC 29212, 18 h. The essentials: as §2
The subject of assay [13] is Enterococcus faecium. The assay can be described thus: Antibacterial activity against Enterococcus faecium CIP 103510 after 18 hrs by broth microdilution assay. The format is functional. The following applies: CIP 103510, 18 h. The essentials:
as §3

The subject of assay [14] is Listeria monocytogenes. The assay can be described thus: Antibacterial activity against Listeria monocytogenes isolate 015189074801 after 18 hrs by broth microdilution assay. The format is functional. The following applies: isolate 015189074801, 18 h. The method in brief:
as §2

For assay [15], the system named is Staphylococcus aureus. Briefly: Antibacterial activity against methicillin-resistant Staphylococcus aureus Mu3 after 18 hrs by broth microdilution assay. It counts as functional. The following applies: Mu3, 18 h. The essentials: as §1
Assay [16] concerns Staphylococcus aureus. Briefly: Antibacterial activity against daptomycin-resistant Staphylococcus aureus isolate ST 2015-0188 after 18 hrs by broth microdilution assay. It counts as functional. The following applies: isolate ST 2015-0188, 18 h. The method in brief: as §1
The test system of assay [17] is Staphylococcus aureus. Briefly: Antibacterial activity against Staphylococcus aureus ATCC 29213 after 18 hrs by broth microdilution assay. The format is functional. Particulars: ATCC 29213, 18 h. The method in brief: as §2
Assay [18] relates to Staphylococcus aureus. The assay can be described thus: Antibacterial activity against methicillin-resistant Staphylococcus aureus isolate LY 1999-0053 after 18 hrs by broth microdilution assay. It counts as functional. Particulars: isolate LY 1999-0053, 18 h. The method in brief:
as §1

The test system of assay [19] is Staphylococcus aureus. The assay can be described thus: Antibacterial activity against daptomycin-resistant Staphylococcus aureus isolate ST 2015-0989 after 18 hrs by broth microdilution assay. The format is functional. The following applies: isolate ST 2015-0989, 18 h. The method in brief:
as §1

The subject of assay [20] is Listeria monocytogenes. The assay can be described thus: Antibacterial activity against Listeria monocytogenes isolate 015181840701 after 18 hrs by broth microdilution assay. It counts as functional. The following applies: isolate 015181840701, 18 h. The method in brief:
as §2

The test system of assay [21] is Staphylococcus aureus. The assay can be described thus: Antibacterial activity against methicillin-resistant Staphylococcus aureus isolate HT 2004-0012 after 18 hrs by broth microdilution assay. The format is functional. Particulars: isolate HT 2004-0012, 18 h. The method in brief:
as §1

The nature of assay [22]: Surfactant property of the compound in aqueous solution assessed as critical micelle concentration or minimal hydrotropic concentration. The method in brief: (§4)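 Surface tension of aqueous solutions was measured by a rod method based on the Wilhelmy plate. Water was progressively concentrated with a stock surfactant solution at constant volume. At each concentration, readings continued until stable (SD of the last 5 values 0.2 mN/m). MHC or CMC and the plateau γsat were taken from the tension vs concentration curves.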

Assay [23] is described as follows: Surfactant property of the compound in water assessed as critical micelle concentration or minimal hydrotropic concentration by platinum rod based tensiometric method. The essentials: as §4
A further assay has as its system Escherichia coli. Briefly: Antibacterial activity against Escherichia coli ATCC 8739 after 18 hrs by broth microdilution assay. It counts as functional. Particulars: ATCC 8739, 18 h.
For a further assay, the system named is Pseudomonas aeruginosa. The assay can be described thus: Antibacterial activity against Pseudomonas aeruginosa ATCC 27853 after 18 hrs by broth microdilution assay. Particulars: ATCC 27853, 18 h. The format is functional.

Regarding `CCCCCCCCCCCCOC[C@H]1O[C@H](OC)[C@@H](O)[C@@H](O)[C@@H]1O`, the MIC (commonly the lowest concentration that inhibits growth of the organism) worked out at 90 µM (≈ 32.6 µg/mL) against Staphylococcus aureus [1]; 180 µM (≈ 65.3 µg/mL) with Staphylococcus aureus [2]; 40 µM (≈ 14.5 µg/mL) in the assay on Listeria monocytogenes [3]; 90 µM (≈ 32.6 µg/mL) with Listeria monocytogenes [4]; 90 µM (≈ 32.6 µg/mL) in the assay with Staphylococcus aureus [5]; 90 µM (≈ 32.6 µg/mL) against Enterococcus faecalis [6]. The MIC against Staphylococcus aureus [7] came to 90 µM (≈ 32.6 µg/mL); in the assay with Enterococcus faecium [8], 40 µM (≈ 14.5 µg/mL); with Enterococcus faecium [9], 40 µM (≈ 14.5 µg/mL); in the assay on Enterococcus faecium [10], 40 µM (≈ 14.5 µg/mL); in the assay with Staphylococcus aureus [11], 90 µM (≈ 32.6 µg/mL); against Enterococcus faecalis [12], 40 µM (≈ 14.5 µg/mL). Also, the MIC against Enterococcus faecium [13] was determined as 90 µM (≈ 32.6 µg/mL); in the assay on Listeria monocytogenes [14] it was 20 µM (≈ 7.25 µg/mL); against Staphylococcus aureus [15], 180 µM (≈ 65.3 µg/mL); against Staphylococcus aureus [16], 180 µM (≈ 65.3 µg/mL); against Staphylococcus aureus [17] it was 90 µM (≈ 32.6 µg/mL); with Staphylococcus aureus [18], 90 µM (≈ 32.6 µg/mL). The MIC in the assay on Staphylococcus aureus [19] came out at 180 µM (≈ 65.3 µg/mL); with Listeria monocytogenes [20] it was 40 µM (≈ 14.5 µg/mL); with Staphylococcus aureus [21], 90 µM (≈ 32.6 µg/mL).
Take `CCCCCCCCCCCC(=O)OC[C@H]1O[C@H](O[C@H]2[C@H](O)[C@@H](O)C(O)O[C@@H]2CO)[C@H](O)[C@@H](O)[C@@H]1O` (stereo not given in full): the CMC in assay [22] stood at 0.24 mmol/L.
On to `CCCCCCCCCCCCOC[C@H]1O[C@H](OC)[C@H](O)[C@@H](O)[C@@H]1O`, for which the MIC against Listeria monocytogenes [4] and with Staphylococcus aureus [17] was 40 µM (≈ 14.5 µg/mL) throughout. For the same molecule, in assay [23], the CMC stood at 0.03 mmol/L.
On to `CCCCCCCCCCCC(=O)OC[C@H]1O[C@H](OC)[C@H](O)[C@@H](O)[C@@H]1O`, for which the CMC in assay [22] stood at 0.052 mmol/L. Further, the MIC worked out at 80 µM (≈ 30.1 µg/mL) against Listeria monocytogenes [4] and 320 µM (≈ 120 µg/mL) against Staphylococcus aureus [17].
For `CCCCCCCCOC[C@H]1O[C@H](OC)[C@H](O)[C@@H](O)[C@@H]1O`, the MIC in the assay on Escherichia coli is greater than 4000 µM; with Listeria monocytogenes [4] it was 2000 µM (≈ 613 µg/mL); in the assay on Pseudomonas aeruginosa it was greater than 4000 µM; against Enterococcus faecalis [12], greater than 4000 µM; against Staphylococcus aureus [17] it was 2000 µM (≈ 613 µg/mL). Further, the CMC in [23] was 0.434 mmol/L.
Regarding `CCCCCCCCCCC[C@@H]1OC[C@H]2O[C@@H](OC)[C@H](O)[C@@H](O)[C@@H]2O1`, the MIC in the assay on Staphylococcus aureus [1] was 180 µM (≈ 64.9 µg/mL); in the assay on Staphylococcus aureus [2], 180 µM (≈ 64.9 µg/mL); with Listeria monocytogenes [3], 40 µM (≈ 14.4 µg/mL); in the assay with Listeria monocytogenes [4], 40 µM (≈ 14.4 µg/mL); with Staphylococcus aureus [5] it was 180 µM (≈ 64.9 µg/mL); in the assay on Enterococcus faecalis [6] it was 90 µM (≈ 32.4 µg/mL). Further, the MIC against Staphylococcus aureus [7] was 180 µM (≈ 64.9 µg/mL); with Enterococcus faecium [8] it was 40 µM (≈ 14.4 µg/mL); with Enterococcus faecium [9], 90 µM (≈ 32.4 µg/mL); against Enterococcus faecium [10], 20 µM (≈ 7.21 µg/mL); against Staphylococcus aureus [11], 370 µM (≈ 133 µg/mL); in the assay with Enterococcus faecalis [12], 180 µM (≈ 64.9 µg/mL). The MIC stood at 90 µM (≈ 32.4 µg/mL) against Enterococcus faecium [13]; 40 µM (≈ 14.4 µg/mL) with Listeria monocytogenes [14]; 180 µM (≈ 64.9 µg/mL) in the assay with Staphylococcus aureus [15]; 180 µM (≈ 64.9 µg/mL) in the assay with Staphylococcus aureus [16]; 180 µM (≈ 64.9 µg/mL) against Staphylococcus aureus [17]; 180 µM (≈ 64.9 µg/mL) against Staphylococcus aureus [18]. The MIC with Staphylococcus aureus [19], with Listeria monocytogenes [20] and in the assay on Staphylococcus aureus [21] was 180 µM (≈ 64.9 µg/mL) in each case.
In the case of `CCCCCCCCCCCC(=O)OC[C@H]1O[C@H](O[C@]2(CO)O[C@H](CO)[C@@H](O)[C@@H]2O)[C@H](O)[C@@H](O)[C@@H]1O`, in assay [22], the CMC was found to be 0.25 mmol/L.
Same read-out and setting: in the case of `CCCCCCCCCCCCOC[C@H]1OC(O)[C@H](O)[C@@H](O)[C@@H]1O` (stereo not given in full) it was 0.5 mmol/L.
`CCCCCCCCCCCCO[C@H]1[C@H](O)[C@@H](O)[C@@H](OC)O[C@@H]1CO`: the CMC in assay [23] came to 0.046 mmol/L.
As for `CCCCCCCCCCC[C@@H]1OC[C@H]2O[C@H](OC)[C@H](O)[C@@H](O)[C@@H]2O1`, in [23], the CMC is greater than 0.06 mmol/L.
Regarding `CCCCCCOC[C@H]1O[C@H](OC)[C@H](O)[C@@H](O)[C@@H]1O`, the MIC against Escherichia coli, against Listeria monocytogenes [4], in the assay with Pseudomonas aeruginosa, with Enterococcus faecalis [12] and in the assay with Staphylococcus aureus [17] was greater than 4000 µM throughout. Further, the CMC in assay [23] came out at 13.4 mmol/L.
